# The list is not random: actives were taken first. Their share in the collection is about 5.3%.
# FAK blocker – blocks human focal adhesion kinase activity; biochemical FAK kinase activity assay; Q05397; 0.84% of 97,000 active; inhibition, %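 (tested at 7 µM)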; in the data active means inhibition above about 19%;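 further: 0% = DMSO and 100% = reference compound high control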
# PLK1 kinase inh – blocks human PLK1 kinase activity. P53350. recombinant PLK1 kinase, TR-FRET peptide phosphorylation. inhibition, % at 10 µM. 0.53% of 97,000 active. AID 619;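 active means inhibition of 50% or more in the single-concentration screen; inactive means inhibition below 50%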;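 further: 0% = DMSO max control and 100% = H-89 dihydrochloride min control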
# PLK1 PBD inh – inhibitors of human Plk1 polo box domain binding. P53350. AID 693. inhibition, %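 (tested at about 20 µM)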. Plk1 PBD phosphopeptide binding, fluorescence polarization. 0.13% of 97,000 active; in the data active means inhibition above about 34%, passing the limit was not always enough
# EphB4 ephrin blk – EphB4-ephrin-B2 interaction antagonism; 0.15% of 97,000 active; EphB4 LBD / TNYL-RAW-Alexa532 peptide, fluorescence polarization; inhibition, % at 7 µM; P54760; AID 720;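 active means inhibition above the screen-wide mean inhibition plus 3 SD, cut at about 15% in these data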;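 further: 0% = DMSO wells and 100% = excess unlabeled TNYL-RAW peptide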
# HIV Rev-RRE inh – disrupts HIV-1 Rev binding to RRE RNA; 0.79% of 97,000 active; Rev peptide-RRE RNA binding, FRET; inhibition, % at 8 µM;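 active means inhibition above the screen-wide mean plus 3 SD, cut at about 35% in these data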;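 further: 0% = median DMSO wells and 100% = median Neomycin B control wells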
#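 Assay system: Labelled RRE RNA duplex and labelled Rev peptide | Times: 5 min preincubation and 15 min binding, 25 °C | Detection: FRET, ex 480 nm, em 540 and 671 nm | Evaluation: % inhibition of FRET ratio versus controls | Benchmarks: DMSO wells as 0% and neomycin B wells as 100% inhibition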
# Cav32 inh – human Cav3.2 channel inhibition, primary screen; B-score at 10 µM; Cav3.2-expressing cells, Fluo-4 calcium fluorescence FDSS; active compounds read low; AID 449739; 4% of 100,000 active;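 active means single-dose well whose peak fluorescence ratio is a statistical outlier from its plate by either plate-standardised score or position-corrected B-score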
# An asterisk follows results filed as active; · = not tested or not shown; [ ] = dose if it differs, or a comment.
SMILES,FAK blocker,PLK1 kinase inh,PLK1 PBD inh,EphB4 ephrin blk,HIV Rev-RRE inh,Cav32 inh
CCn1nnc(NC(=O)C(C)Oc2ccc(Cl)cc2Cl)n1 (centres undefined),-2,5,4,-12,-3,-0.051
COC(=O)c1ccccc1NC(=S)NC(NC(=O)c1ccccc1[N+](=O)[O-])C(Cl)(Cl)Cl (centres undefined),-4,-9,-6,1,-3,-8.5*
CCN1CCN(C(=S)c2ccc(OCC(=O)N3CCOCC3)cc2)CC1,-1,-11,-2,3,11,0.028
COC(=O)C1=C(C(=O)OC)[C@@H]2N(C)c3ccccc3[C@@]23C[C@@H](CO)N(C(=O)NCCBr)C3=N1,·,·,·,·,·,-3.7
CCOC(=O)C1=C(SCC(=O)Nc2ccccc2)NC(=O)C(C#N)C12CCCCC2 (centres undefined),2,-9,9,1,10,-4.1*
COc1cc(/C=C(\C#N)c2nc3c(s2)CCCC3)ccc1O,1,1,-243,0,72*,-0.82
Cc1ccc(S(=O)(=O)Oc2ccc(/C=C(/NC(=O)c3ccccc3)C(=O)Nc3ccccc3)cc2)cc1,-3,-11,-25,-2,3,-5*
COc1cccc(NC(=O)CSc2nnc(-c3cc(C)n(-c4ccccc4)c3C)o2)c1,2,-9,12,-10,-4,-3.6*
O=C(NCc1nc2ccccc2[nH]1)C1=C[C@@H](c2ccccc2)C[C@@H](OCCCCO)O1,·,·,·,·,·,-1.6
COc1ccc(C2NC3=C(CCCC3)C(C#N)(C#N)C2(C#N)C#N)cc1 (centres undefined),-5,7,-31,-5,46*,0.061
Cc1[nH][nH]c(=O)c1C(c1c(C)[nH][nH]c1=O)c1cn(Cc2cccc3ccccc23)c2ccccc12,8,-15,-6,4,0,-5.1*
COC(=O)\C(C(C)=O)=C(/C=C/C=C/C=C/N(C)C)N(C)C,13,-9,-29,4,82*,-7*
CCC1C2CN(C(C)=O)CC=C2C(C#N)=C(N)C1(C#N)C#N (centres undefined),1,-9,-5,-1,9,2
COc1cccc(NC(=O)CSc2nnc(Cc3cccn3C)n2-c2ccc(F)cc2)c1,1,-3,0,-3,0,-5*
COc1ccc(C(C(=O)NC2CCCC2)N(Cc2ccc(C)cc2)C(=O)c2ccn[nH]2)cc1OC (centres undefined),-10,-10,-14,-3,2,2.1
O=C(Nc1ccccc1C(=O)N1CCOCC1)c1ccncc1,5,-9,-4,15*,11,0.81
Cc1ccc(/C=N\Nc2cn[nH]c(=O)c2Cl)cc1,7,-1,-3,-4,13,-5.3*
CC(Oc1ccc(C(C)(C)C)cc1)c1ccnc2nc(/N=C/N(C)C)nn12 (centres undefined),0,-4,-7,6,3,-0.85
Cc1cccc(N(C)S(=O)(=O)c2ccc3[nH]cc(C(=O)N4CCOCC4)c(=O)c3c2)c1,10,-1,-12,4,3,·
COc1ccc2nc(N3CCC(C)CC3)c(C#N)cc2c1,-5,-8,3,-2,27,-0.64
Cc1ccc(-c2cc(C(F)F)nc(NCC3CCCO3)n2)cc1 (centres undefined),6,-10,-7,-6,10,-3.3
CC(Sc1nnc(-c2ccc(Cl)cc2Cl)n1Cc1ccccc1)C(=O)Nc1nccs1 (centres undefined),5,-4,-16,10,8,-8.2*
CCCN(CCC)c1nc2ccccc2nc1C(C#N)C(=O)OC(C)COC (centres undefined),9,-12,-9,10,21,-7.7*
COC(Cc1n[nH]c(=S)n1-c1ccc(Cl)cc1)OC,-2,-5,-6,-5,-2,-0.31
Cc1cc(C(=O)N2CCN(Cc3ccc4c(c3)OCO4)CC2)on1,·,·,·,·,·,0.39
SMILES,FAK blocker,PLK1 kinase inh,PLK1 PBD inh,EphB4 ephrin blk,HIV Rev-RRE inh,Cav32 inh
COC(=O)c1ccc(C(=O)OC)c(NC(=O)COC(=O)C2CCC(C(C)(C)C)CC2)c1 (centres undefined),2,-12,-21,-3,-2,-4.8*
Cc1ccc(Cl)cc1N1CCN(C(=O)c2ccc(NS(=O)(=O)c3c(C)noc3C)cc2)CC1,-2,-13,-14,2,0,·
Cc1ccccc1N=C(NOCc1ccccc1)c1nonc1N,0,-12,-6,5,17,-6.6*
CNCc1ccccc1Sc1ccc(OC)c(OC)c1,-5,-10,20,-10,1,1.5
COc1ccc(C(=O)n2nnc3ccccc32)cc1Br,-2,-7,-14,-1,6,·
O=C1N[C@@H](Cc2ccccc2)C(=O)N2[C@H]1C[C@]1(Br)c3ccccc3N(S(=O)(=O)c3ccc(F)cc3)[C@H]21,·,·,·,·,·,-2.5
COc1ccc(OCc2nc3ccccc3[nH]2)cc1,0,3,32,6,0,1.2
CCOC(=O)c1sc(N2C(=O)C(O)=C(C(=O)c3ccco3)C2c2ccccc2)nc1C (centres undefined),-3,-14,2,-3,13,·
O=C1c2cccnc2C(=O)N1Cc1ccccc1,·,·,·,·,·,-0.67
C#CCn1c(S(=O)(=O)Cc2ccc(F)cc2)nc(-c2ccccc2)c1-c1ccccc1,3,-9,-5,-1,12,-3.8*
Fc1ccc(C(c2nnnn2CCc2ccccc2)N2CCCc3ccccc32)cc1 (centres undefined),-1,17,14,2,8,-7.9*
CC(=O)c1c(O)cc(O)c(C(C)=O)c1O,·,·,·,·,·,-5.4*
CCn1c(-c2ccccc2Cl)nn(CC(=O)Nc2cc(Cl)ccc2Cl)c1=S,-1,-6,14,4,7,-4.8*
Clc1ccccc1CN(Cc1ccccc1)c1ncnc2nc[nH]c12,6,3,-10,4,11,-3.7*
COc1ccc(N2CCN(C(=O)CN(Cc3ccc(Cl)cc3)S(C)(=O)=O)CC2)cc1,-1,-12,11,-1,-4,-4.6*
CC(=O)N1CC=CC1(C)C(=O)O (centres undefined),·,·,·,·,·,1.1
COc1ccc2nc(NC(=S)N(C)C)sc2c1,-1,-13,19,8,5,-0.16
OCCCc1nc2n(n1)C(c1cccs1)C=C(c1ccccc1)N2 (centres undefined),-2,-5,-56,5,137*[fluorescence artefact?],-9.9*
CN(c1ccccc1)S(=O)(=O)c1cccc(NC(=O)Cn2cnc3ccccc3c2=O)c1,-1,1,21,11,12,-7*
COCCN1CCN(C(=O)c2ccc3c(c2)S(=O)(=O)c2ccccc2C3=O)CC1,·,·,·,·,·,0.93
O=C1CCCC2=C1C(c1ccsc1)CC(=O)N2c1nnc(SCc2ccccc2)s1 (centres undefined),4,-10,8,4,9,-5.5*
O=C(NCc1nc2ccccc2[nH]1)C1=C[C@@H](C2CCCCC2)C[C@@H](OCCCCO)O1,·,·,·,·,·,-1.1
COC(=O)c1ccc(NC(=O)CCN2CCN(Cc3ccccc3)CC2)cc1,0,-14,8,5,6,-0.076

# Screening data as filed in PubChem.
